Screening data deposited in PubChem BioAssay by several laboratories.
Shown are actives, neighbours in structure and some others; about 4.2% of the full set was active somewhere.
KCNQ1 inh: blocks the human KCNQ1 potassium channel. P51787. CHO-K1 KCNQ1, FluxOR thallium flux fluorescence; active compounds read high. B-score at 10 µM. actives 1.3% (n = 310,000);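 active = compounds whose thallium flux B-score, printed positive for inhibition, exceeds three library SD while starting fluorescence stays within three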;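 note: channel opened by potassium depolarization with thallium stimulus after 20 min compound exposure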
Mot1-301 SUMO: blocks SUMOylation pathway, rescuing yeast Mot1-301 growth; S. cerevisiae Mot1-301 growth rescue, ATP luminescence, 38.5C; percent above DMSO median, 100 means doubled; actives 1% (n = 320,000); growth rescue, % at 18.8 µM;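 active = every valid replicate shows activation above 250% relative to neutral control wells; inactive = the rest, any valid replicate at or below 250%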;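 note: OY570 slx delta 5 strain wells were the positive control but not used for scaling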
KCNQ1 act: potentiators or activators of human KCNQ1 potassium channel; P51787; CHO-K1 KCNQ1, thallium flux FluxOR fluorescence; active compounds read high; B-score at 10 µM; actives 0.35% (n = 310,000);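 active = fluorescence ratio B-score, a plate-corrected score, at least three library SD, with initial intensity B-score within 5 SD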
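Doses: Single concentration per compound, DMSO matched to controls | Test system: KCNQ1-transfected CHO-K1 cells | Timing: 90 min dye loading and 20 min compound exposure, both at room temperature | Measured by: Kinetic FluxOR thallium fluorescence, 10-s 1-Hz baseline, 110-s post-stimulus read | Medium: Assay buffer with matched DMSO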
AI-2 QS modul: Vibrio harveyi AI-2 quorum sensing modulation | Vibrio harveyi JMH597 AI-2 luminescence/OD600 ratio, 9 h; active compounds read low; strain lacks LuxN and CqsS sensors; 0 = neutral-control median | activity change, % at 7.5 µM | actives 0.4% (n = 300,000) | AID 2094; in the data active = activity change below about -75%, passing the limit was not always enough; inconclusive = no clear call, values can overlap the other calls;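 note: luminescence divided by OD600 gain over 9 h not by final OD600 alone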
Cl transport mod: KCC2 (human) Cl- transport modulation; AID 1456; KCC2 cells, thallium flux FluoZin-2 fluorescence; actives 2.2% (n = 190,000); B-score of Tl+ flux slope (higher = more flux/activation; lower = inhibition) at 10 µM;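 active = thallium flux slope and its plate-corrected score both differing from the plate sample mean at a set confidence after two filtering rounds, in either direction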;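 note: slope of fluorescence scaled to starting intensity during 10 to 20 s after thallium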
hERG rescue: hERG (human) protection from proarrhythmic block. actives 0.51% (n = 310,000). Q12809. CHO-hERG, FluxOR thallium flux, dofetilide IC70 present. AID 1511. activation (rescue from dofetilide block), less the hit threshold, % at 10 µM;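 active = activation above the mean of controls blocked by dofetilide plus 5 SD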;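 note: thallium influx through hERG after potassium depolarization seen as dye fluorescence rise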
KCC2 secondary: confirmation of human KCC2 transport modulators; actives 15% (n = 3,700); HEK293-KCC2, thallium flux, FluoZin2 fluorescence; active compounds read high; shares compounds with Cl transport mod; normalised thallium flux (F/F0 slope) at 10 µM; AID 1713;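 active = thallium flux slope above the same plate's solvent-only control mean plus 3 SD; inconclusive = the two replicate wells disagree; inactive = no significant difference from solvent-only control wells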
KCC2 bumet counter: thallium flux persisting under bumetanide in KCC2 cells, counter-screen secondary assay. shares compounds with Cl transport mod. actives 49% (n = 3,700). AID 1714. normalized thallium flux at 10 µM. HEK293-KCC2 + bumetanide/ouabain, thallium flux FluoZin2; active compounds read high;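 active = thallium entry rate above the same plate's blocked-transporter control wells by more than 3 SD; inconclusive = the two repeat wells disagree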;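 note: raw slope of fluorescence over initial fluorescence between 10 and 20 s after thallium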
KCC2 sec2: KCC2 (human) modulation, second secondary assay. shares compounds with Cl transport mod. normalized thallium flux at 10 µM. actives 23% (n = 3,700). HEK293-KCC2, thallium flux FluoZin2 fluorescence; actives lie on both sides; F/F0 rise rate, 10–20 s post-thallium. AID 1715;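 active = thallium flux slope more than 3 SD above or below the plate's solvent-only control mean, mostly below; inconclusive = the two repeat wells disagreed; inactive = no significant shift from solvent-only controls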;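 note: raw slope with 0.1% DMSO as baseline and bumetanide as block control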
HEK counter1: counter-screen for KCC2 modulators: effect in parental HEK293 cells | thallium flux FluoZin2, ouabain; baseline-ratio fluorescence slope, 10–20 s after thallium | actives 46% (n = 3,700) | shares compounds with Cl transport mod | thallium flux rate (normalised fluorescence) at 10 µM;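 active = thallium flux rate significantly above the same plate's solvent-only control wells, beyond their mean plus 3 SD; inconclusive = the two replicate wells gave conflicting results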
KCC2 retest ouab: confirmation of human KCC2 modulators with ouabain | shares compounds with Cl transport mod | HEK293-KCC2, thallium flux FluoZin2 fluorescence; bidirectional: low = inhibitor, high = activator | raw Tl+ flux slope (below DMSO = inhibition, above = activation) at 10 µM | actives 48% (n = 3,700) | AID 1717;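 active = thallium flux slope beyond 3 SD from same-plate DMSO control mean in most replicates, usually higher, sometimes lower; inconclusive = repeat tests gave conflicting results; inactive = no significant difference from controls in most replicates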;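 note: slope of initial-normalized fluorescence between seconds 10 and 20 after thallium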
HEK293 Tl flux2: counter-screen for KCC2 modulators: effect in parental HEK293 cells; thallium flux FluoZin-2 fluorescence slope; actives 33% (n = 3,700); shares compounds with Cl transport mod; thallium flux slope at 10 µM;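 active = thallium flux slope above the same plate's solvent-control mean plus 3 SD in both duplicate wells; inconclusive = duplicate wells that disagreed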;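 note: run without ouabain in cells lacking the KCC2 cotransporter; slope of fluorescence scaled to its starting value between 10 and 20 s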
Starred values were filed as active, the others as inactive.

For CCCCCc1ccc(OCCCC[n+]2ccccc2)c(CCCCC)c1 the results were KCNQ1 inh inactive, Mot1-301 SUMO 87.7, KCNQ1 act inactive, AI-2 QS modul 2.7, Cl transport mod -0.0952 and hERG rescue -21.4.
Screening Cc1c(Cl)cccc1-n1c(SCC(=O)NCc2cccs2)nnc1-c1ccncc1 returned KCNQ1 inh inactive, Mot1-301 SUMO -5.2, KCNQ1 act inactive, AI-2 QS modul 2.9, Cl transport mod -1.19, hERG rescue -7.0, KCC2 secondary 0.00985, KCC2 bumet counter 0.00573, KCC2 sec2 0.0365, HEK counter1 0.00974*, KCC2 retest ouab 0.0203 and HEK293 Tl flux2 0.011.
COc1ccc(CN2C(=O)CNC2=S)cc1 was read as KCNQ1 inh inactive, Mot1-301 SUMO 81.1, KCNQ1 act inactive, AI-2 QS modul 7.2 and hERG rescue -1.6.
For COc1ccc(CN2CCNC(=O)C2CC(=O)NCc2csc(C)n2)c(F)c1 (configuration not stated) the results were KCNQ1 inh inactive, Mot1-301 SUMO 1.7, KCNQ1 act inactive, AI-2 QS modul 5.0 and hERG rescue -9.3.
`O=C(NC(=S)NCCC1=CCCCC1)c1ccccc1Br` gave KCNQ1 inh inactive, Mot1-301 SUMO -2.5, KCNQ1 act inactive, AI-2 QS modul 4.3, Cl transport mod 45.7*, hERG rescue 1.1, KCC2 secondary inconclusive, KCC2 bumet counter 0.0412*, KCC2 sec2 0.0481*, HEK counter1 0.0387*, KCC2 retest ouab 0.0427* and HEK293 Tl flux2 0.0249*.
Screening Nc1nc(SCCO)[nH]c(=O)c1NC(=O)c1ccccc1F returned KCNQ1 inh inactive, Mot1-301 SUMO -10.6, KCNQ1 act inactive, AI-2 QS modul 34.2, Cl transport mod 0.41 and hERG rescue -14.5.
For CCCCS(=O)(=O)NC1=NCN(C2CCN(Cc3ccccc3)CC2)CN1 the results were Cl transport mod 0.505.
O=[N+]([O-])c1ccccc1/C=N/n1c(C2CCCCC2)n[nH]c1=S was read as KCNQ1 inh inactive, Mot1-301 SUMO 16.7, KCNQ1 act inactive, AI-2 QS modul 19.3, Cl transport mod 11*, hERG rescue -8.8, KCC2 secondary 0.00643, KCC2 bumet counter 0.0325*, KCC2 sec2 0.0359, HEK counter1 0.024*, KCC2 retest ouab 0.0307* and HEK293 Tl flux2 0.0193*.
Screening Cc1cc(NC(=O)CSc2ccc(-c3ccccc3)nn2)no1 returned KCNQ1 inh inactive, Mot1-301 SUMO 8.0, KCNQ1 act inactive, AI-2 QS modul 3.1, Cl transport mod -7.45*, hERG rescue -6.7, KCC2 secondary 0.00585, KCC2 bumet counter 0.00509, KCC2 sec2 0.0243*, HEK counter1 inconclusive, KCC2 retest ouab 0.013* and HEK293 Tl flux2 0.009.
CCn1cc(C(=O)N[C@@H](CCSC)C(=O)NCCCOC)c(=O)c2cc3c(cc21)OCO3 was read as KCNQ1 inh inactive, Mot1-301 SUMO 212.1, KCNQ1 act inactive, AI-2 QS modul 5.2 and hERG rescue -5.3.
O=C(CN1C(=O)C2C3c4ccccc4C(c4ccccc43)C2C1=O)Nc1ccccc1C(=O)O (configuration not stated) was read as KCNQ1 inh inactive, Mot1-301 SUMO 7.2, KCNQ1 act inactive, AI-2 QS modul 6.9, Cl transport mod 0.674 and hERG rescue -10.0.
O=C(CSc1nnc(CNc2ccccc2)o1)N1CCCc2ccccc21 was read as KCNQ1 inh inactive, Mot1-301 SUMO -19.2, KCNQ1 act inactive, AI-2 QS modul 1.1, Cl transport mod -4.92*, hERG rescue -7.0, KCC2 secondary 0.0159, KCC2 bumet counter 0.00456, KCC2 sec2 0.024*, HEK counter1 0.0073, KCC2 retest ouab 0.0139 and HEK293 Tl flux2 0.00958.
CC(C)(C)c1ccc(C(=O)NCCC(=O)Nc2cc(Cl)ccc2N2CCOCC2)cc1 was read as Mot1-301 SUMO -11.1.
Screening O=C(Nc1ccc(Cl)cc1)N1CCC(CO)(Cc2ccccc2)CC1 returned KCNQ1 inh inactive, Mot1-301 SUMO 85.3, KCNQ1 act inactive, AI-2 QS modul 2.0, Cl transport mod -3.16*, hERG rescue -1.4, KCC2 secondary 0.00917, KCC2 bumet counter inconclusive, KCC2 sec2 0.034, HEK counter1 0.00813, KCC2 retest ouab inconclusive and HEK293 Tl flux2 0.0111.
For O=c1[nH][nH]c(=S)n1-c1ccccc1C(F)(F)F the results were Cl transport mod -0.313.
For CN(C)c1ccc(/C=N/NC(=O)c2ccccc2O)o1 the results were KCNQ1 inh inactive, Mot1-301 SUMO 16.3, KCNQ1 act inactive, AI-2 QS modul 24.8, Cl transport mod 5.07*, hERG rescue -5.5, KCC2 secondary 0.0104, KCC2 bumet counter inconclusive, KCC2 sec2 0.0332, HEK counter1 0.0106*, KCC2 retest ouab 0.0203 and HEK293 Tl flux2 0.012.
